Converted amounts (≈) assume the structure as drawn.
Columns and labels:
Rattus norvegicus = test: Antihypertensive activity in Wistar rat assessed as decrease of systolic blood pressure at 31 mg/kg, po up to 8 hrs; format: functional, Artery
Procedure, shortened: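 Renal hypertension in female Wistar rats: figure-of-eight ligature on one kidney, other kidney removed. Rats with systolic pressure above 160 mmHg used, groups of ten. Tail-cuff occlusion with pulse detector measured systolic pressure before and 2, 4, 6, 8 h after a 31 mg/kg oral dose. Value is the mean decrease over 8 h ± standard error.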

Canis familiaris = test: Vasodilatory activity in dog assessed as increase of femoral blood flow by 100 mL/min administered as intraarterially; format: functional, Canis lupus familiaris
Procedure, shortened: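 Pentobarbital-anesthetized dogs with an electromagnetic flowmeter sensor around a femoral artery. Compound was injected intraarterially through a branch vessel at increasing doses, and the peak flow increase after each dose was recorded. ED100, the dose raising flow 100 mL/min above control, was extrapolated from the dose-response curve.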

Oryctolagus cuniculus = organism: Oryctolagus cuniculus; test: Blockade of alpha-adrenergic receptor in rabbit aortic strips assessed as reduction of epinephrine-induced response
Procedure, shortened: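 Rabbit aortic strip sensitized by repeated exposure to 0.01 mcg/mL epinephrine. Responses to this concentration were compared before and after 200 s incubation with rising compound concentrations. Percent blockade was calculated at each concentration. ED50, the concentration blocking the response by 50%, was extrapolated from the concentration-response curve.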

| ED50 (Oryctolagus cuniculus) | SMILES | Activity (Rattus norvegicus) | ED100 (Canis familiaris) |
| --- | --- | --- | --- |
| 0.64 µg/mL | CN(C)CCCN1C(=O)C(CCCCCCCN2CCN(c3ccccc3)CC2)C(=O)c2ccccc21.CO.O=C(O)C(=O)O (configuration not stated) | 12 mmHg | 205 µg |
|  | COc1ccc(Cc2nccc3cc(OC)c(OC)cc23)cc1OC [PAPAVERINE] |  | 1825 µg |
| 0.03 µg/mL (≈ 0.107 µM) | Cc1ccc(N(CC2=NCCN2)c2cccc(O)c2)cc1 [PHENTOLAMINE] | 45 mmHg | 117 µg |
